Screens from PubChem.
UPR CHOP act: apoptotic UPR (CHOP) activation | CHO-CHOP luciferase reporter, luminescence; percent of tunicamycin response over DMSO baseline | activation, % at 10 µM | hit rate 0.34% among 330,000;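 active means at 10 µM dose, activation of 40% or more, normalized to positive control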
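Test system: CHO CHOP reporter cells. Input: 500 CHO-CHOP cells per well. Medium: F12 with 10% FBS. Technique: luciferase luminescence. Measure: percent activation relative to tunicamycin control. Dosing: 10 µM compound, 0.5% DMSO. Timing: 16-18 h cell attachment, then 6 h compound exposure, 37 °C.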
CHOP inh: CHOP inhibition in unfolded protein response. CHO-K1 CHOP-promoter luciferase, tunicamycin-induced, 15-18 h. hit rate 3.8% among 220,000. inhibition, % at 10 µM;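 active means compounds that reduced the stress-induced luciferase reporter signal by more than about 70% of percent inhibition, limit read from the data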
UPR XBP1 act: activators of adaptive arm of unfolded protein response (XBP1); CHO-XBP1 luciferase reporter, IRE1-XBP1 UPR activation, luminescence; percent of tunicamycin response, DMSO as zero; activation, % at 20 µM; hit rate 0.33% among 330,000;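 active means versus positive control, 20 µM dose yields 30% or more activation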
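Material: CHO cell line with stable XBP1 luciferase reporter; buffer or medium: F12 medium containing 10% fetal bovine serum; compound: single point, 20 µM final compound, 1% DMSO; incubation: 6 h treatment, 37 °C; measured by: glow luminescence from Steady-Glo reagent; evaluation: activation, % of tunicamycin; control set: tunicamycin high, DMSO low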
PvdQ acylase: blocks Pseudomonas aeruginosa PvdQ acylase activity; purified PvdQ acylase, fluorescence plate reader; hit rate 0.063% among 340,000; inhibition, % at 10 µM; in the data active means inhibition above about 30%, passing the limit was not always enough
CHOP UPR conf: confirmation of apoptotic unfolded protein response (CHOP) activators; hit rate 64% among 1,000; AID 463112; activation, % at 10 µM; CHO-CHOP cells, CHOP-luciferase reporter luminescence; percent of tunicamycin response, DMSO as zero; shares compounds with UPR CHOP act; in the data active means activation above about 33%
Large screens that a line does not name were inactive (follow-up assays come after a bar, where shown). Shown is part of a subset that was picked to be rich in hits.

Cc1ccnc(NS(=O)(=O)c2ccc3ccccc3c2)n1	none (no result: CHOP inh)
N#Cc1ccccc1CSc1nc(N)cc(N)n1	none (no result: CHOP inh)
CC(C)N1CSC(=S)N(Cc2ccccc2)C1	UPR CHOP act 74.7 | CHOP UPR conf 93.5
Cc1cccc(C)c1OCC(=O)Nc1ccccc1N1CCCCC1	none (no result: CHOP inh)
O=C1C=C(N2CCCCC2)c2ccccc2C1=O	UPR CHOP act 76.2 (no result: CHOP inh, PvdQ acylase) | CHOP UPR conf inactive
COc1ccc(Cn2c3ccc(OC)cc3c3nc4ccccc4nc32)cc1	none
O=C1NN(c2cccc(Br)c2)C(=O)/C1=C/c1cccs1	UPR CHOP act 42.7 | CHOP UPR conf 60.4
CCNc1nc(CC)nc2c1oc1ccccc12	none
COc1cc(CC(=O)OCC(=O)NCc2cccs2)cc(OC)c1OC	none (no result: CHOP inh)
COc1ccc(Cc2noc(-c3ccc([N+](=O)[O-])cc3)n2)cc1OC	none
Cc1ccc(C2=NN(C(=O)CCl)C(c3cccs3)C2)o1 (centres undefined)	UPR CHOP act 41.4, CHOP inh 84.1 | CHOP UPR conf inactive
CCOC(=O)C(=Cc1ccc(-n2ccnc2)cc1)C(=O)OCC	UPR CHOP act 188.2 | CHOP UPR conf 142.1
CC(=O)c1ccc(NC(=O)CC(C)S(=O)(=O)c2ccc3c(c2)CCN3C(C)=O)cc1 (centres undefined)	none (no result: CHOP inh)
COc1ccc(/C=C/C(=O)c2ccc([N+](=O)[O-])o2)cc1OC	UPR CHOP act 81.5 (no result: CHOP inh, PvdQ acylase) | CHOP UPR conf inactive
C=CCOc1ccccc1/C=N/NC(=O)Cc1ccc(C)cc1	none (no result: CHOP inh)
Cc1cn2nc(N)c3ccccc3c2n1	UPR CHOP act 41.1 | CHOP UPR conf inactive
CC(=O)N(\C=C/C=C/C=C1\Sc2ccccc2C1=O)c1ccccc1	UPR CHOP act 63.9 | CHOP UPR conf 35.1
C/C(=N\NC(=O)c1ccc(O)cc1)c1cccc(NC(=O)c2ccc(Cl)cc2)c1	none (no result: CHOP inh)
Oc1ccc(-c2csc(-c3ccccc3)n2)cc1O	UPR CHOP act 143.5 | CHOP UPR conf 52.5
CC1CCc2nc(NC(=O)C3CC3)sc2C1 (centres undefined)	none
O=C(NC1CCCC(C(F)(F)F)C1)c1ccc([N+](=O)[O-])o1 (centres undefined)	UPR CHOP act 64.0 (no result: CHOP inh) | CHOP UPR conf inactive
CCOC(=O)C(=Cc1ccc(F)cc1)C(=O)OCC	UPR CHOP act 122.1 (no result: PvdQ acylase) | CHOP UPR conf 140.4
COc1ccc(S(=O)(=O)N2CCc3ccccc32)cc1C(=O)Nc1ccc(C(N)=O)cc1	none (no result: CHOP inh)
COc1ccccc1Cn1c(=S)[nH]c2cc(C(=O)N3CCN(c4ccccc4OC)CC3)ccc2c1=O	UPR CHOP act 83.6 (no result: CHOP inh) | CHOP UPR conf inactive
CC1=CC(=O)C(C(C)C)=C/C1=N/OC(=O)c1cccc([N+](=O)[O-])c1	UPR CHOP act 73.4 | CHOP UPR conf 48.2
COc1cccc(C(C)NC(=O)Cc2cccs2)c1 (centres undefined)	none (no result: CHOP inh)
Cc1cccc(Oc2ccc(N)cc2)c1	none
CC(=O)OCCCNc1cc(Sc2ccc(C)cc2)c2nonc2c1[N+](=O)[O-]	UPR CHOP act 149.4, CHOP inh 109.3 | CHOP UPR conf inactive
CC(C)(C)N1CSC(=S)N(Cc2ccccc2)C1	UPR CHOP act 85.7 | CHOP UPR conf 81.6
O=C1CCN(Cc2ccccc2)C=C1c1cccc(O)c1	none (no result: CHOP inh)
CCOC(=O)c1ccc2nc(NC(C)=O)sc2c1	none (no result: UPR CHOP act, UPR XBP1 act)
C=C(C)COc1ccc(-c2ncncc2-c2ccc(Br)cc2)c(O)c1	none (no result: CHOP inh)
O=C(c1cn(-c2ccccc2)nc1-c1ccncc1)n1nnc2ccccc21	UPR CHOP act 98.7 (no result: CHOP inh) | CHOP UPR conf inactive
O=c1oc2ccccc2n1CCn1c2ccccc2c2nc3ccccc3nc21	none
COc1ccccc1NC(=O)C(NC(=O)OC(C)(C)C)C(C)OCc1ccccc1 (centres undefined)	none
c1csc(-c2nc(CN3CCSCC3)cs2)c1	none
COc1cc(/C=C/C(=O)c2ccc([N+](=O)[O-])o2)ccc1O	UPR CHOP act 94.5 (no result: CHOP inh) | CHOP UPR conf inactive
O=C(/C=C/c1ccc([N+](=O)[O-])cc1)/C=C/c1ccco1	UPR CHOP act 56.6 (no result: CHOP inh) | CHOP UPR conf 108.4
CCc1c(C)sc(NC(=O)c2cccs2)c1C#N	UPR CHOP act 49.7 | CHOP UPR conf inactive
COc1ccc(C(=O)CCS(=O)(=O)c2ccc(F)cc2)cc1OC	UPR CHOP act 44.0 (no result: CHOP inh) | CHOP UPR conf inactive
O=S(=O)(c1ccccc1)c1nc(NCc2cccnc2)sc1Cl	none
O=C(Cn1cnc2sc(-c3ccccc3)cc2c1=O)NCc1ccccc1	none
Cc1cc(C)nc(Sc2ncnc(N)c2[N+](=O)[O-])n1	UPR CHOP act 94.6, CHOP inh 101.7 | CHOP UPR conf inactive
Cc1oc(=O)c(NC(=O)c2ccccc2)cc1C(=O)c1ccccc1	none
NC(=O)c1cccc(NC(=O)CCCCC(=O)Nc2cccc(C(N)=O)c2)c1	UPR CHOP act 41.0 (no result: CHOP inh) | CHOP UPR conf inactive
O=C1OCC(CO)(CO)N=C1NNc1ccc(Cl)c(Cl)c1	none
Cc1nc([N+](=O)[O-])c(Br)n1CC(=O)c1ccc(Br)cc1	UPR CHOP act 75.1 | CHOP UPR conf 42.8
CCn1c(SCC(=O)Nc2nc(-c3ccc(C)cc3)cs2)nnc1-c1ccccc1	none
COc1ccc(C(=O)CC(=O)c2ccc(F)cc2)cc1	none (no result: CHOP inh, PvdQ acylase)
CC(C)c1ccc(/C=C(\c2nc3ccccc3[nH]2)S(=O)(=O)c2ccccc2)cc1	UPR CHOP act 68.8 | CHOP UPR conf 105.7
Cc1nn(CC2CC2)c(=O)n1-c1ccccc1	UPR CHOP act 47.7 | CHOP UPR conf inactive
COc1ccc(F)cc1S(=O)(=O)N1CCN(Cc2ccc3c(c2)OCO3)CC1	none
CC(C)[C@H](NC(=O)OC(C)(C)C)c1nnc(S(=O)(=O)Cc2c(F)cccc2Cl)o1	UPR CHOP act 133.9 (no result: CHOP inh) | CHOP UPR conf 95.0
C=C1C(=O)C=C[C@]2(C)C[C@@H]3OC(=O)[C@](C)(O)[C@H]3C[C@@H]12	UPR CHOP act 58.8 | CHOP UPR conf 55.9
CCCCC(=O)Nc1ccc(C(N)=O)cc1	none
COc1ccc(Nc2ccc(C(F)(F)F)cc2[N+](=O)[O-])cn1	none (no result: CHOP inh)
Cc1cc(C(=O)Nc2cc(Br)ccc2O)on1	none (no result: CHOP inh)
O=S(=O)(Nc1nccs1)c1ccc(Cl)cc1	none
Cc1cccc(C(=O)OCc2cc(=O)oc3c(C)c(C)ccc23)c1O	UPR CHOP act 43.2, UPR XBP1 act 34.1 (no result: CHOP inh) | CHOP UPR conf inactive
CC(C)(C)c1ccc(Oc2ccc(NC(=O)c3ccco3)cn2)cc1	UPR CHOP act 42.6 | CHOP UPR conf inactive
CC1(C)CC(=O)C2=C(C1)Oc1nc3ccccc3cc1C2C(C#N)C#N (centres undefined)	UPR CHOP act 63.0 | CHOP UPR conf 34.2
COC(=O)c1cc(=O)n(Cc2ccco2)c(=Nc2ccc(F)c(Cl)c2)s1	UPR CHOP act 54.6 | CHOP UPR conf 54.0
Cc1ccc(S(=O)(=O)NC2CC(C)(C)NC(C)(C)C2)cc1C	none (no result: CHOP inh)
